ChEMBL document CHEMBL1124770, “Synthesis and pharmacological evaluation of amino, azido, and nitrogen mustard analogues of 10-substituted cannabidiol and 11- or 12-substituted delta 8-tetrahydrocannabinol” (1990)

Assays:
Assay type in all cases: functional
Mus musculus [1] = assay: Evaluated for hypothermic activity in mice at a dose of 3 mg/kg.
Summary of the method: (§1)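 Mice dosed by tail-vein injection (0.1 mL/10 g) in ethanol/emulphor/saline (1:1:18). Body temperature change (°C) measured by previously reported methods. Vehicle and Δ9-THC positive controls run each day. Mean ± SEM; ANOVA with Dunnett's t test versus control, p < 0.05 two-tailed.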

Mus musculus [2] = assay: Evaluated for reduction in spontaneous locomotor activity in mice at a dose of 3 mg/Kg
Summary of the method: (§2)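 Tail-vein injection in mice (0.1 mL/10 g; ethanol/emulphor/saline 1:1:18). Spontaneous locomotor activity counted as counts/10 min, per previously reported methods. Daily vehicle and Δ9-THC positive controls. Mean ± SEM; ANOVA with Dunnett's t test, p < 0.05 two-tailed.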

Mus musculus [3] = assay: Tail-flick latency was determined at a concentration of 3 mg/kg.
Summary of the method: (§3)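 Mice, drug suspended in ethanol/emulphor/saline (1:1:18) and given by tail-vein injection (0.1 mL/10 g). Antinociception measured as tail-flick latency (s). Vehicle and Δ9-THC positive controls run in each daily experiment. Data given as mean ± SEM. ANOVA with Dunnett's t test against control, p < 0.05 (two-tailed).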

Mus musculus [4] = assay: Evaluated for catalepsy activity in mice and percentage immobility was determined at a concentration of 0 mg/Kg.
Summary of the method: (§4)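 Mice, single tail-vein injection (0.1 mL/10 g) in ethanol/emulphor/saline (1:1:18). Catalepsy scored by ring test as % immobility, per previously reported methods. Vehicle and Δ9-THC positive-control groups run in each daily experiment. Mean ± SEM; ANOVA with Dunnett's t test versus control, p < 0.05 two-tailed.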

Mus musculus [5] = assay: Evaluated for reduction in spontaneous locomotor activity in mice, at a dose of 0 mg/Kg; summary of the method: as §2
Mus musculus [6] = assay: Evaluated for catalepsy activity in mice and percentage immobility was determined at a concentration of 3 mg/kg.; summary of the method: as §4
Mus musculus [7] = assay: Tail-flick latency was determined at a concentration of 0 mg/Kg.
Summary of the method: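 Antinociception in mice by tail-flick latency (s), per previously reported methods, after tail-vein injection (0.1 mL/10 g) in ethanol/emulphor/saline (1:1:18). Vehicle and Δ9-THC controls run daily. Mean ± SEM; ANOVA with Dunnett's t test, p < 0.05 two-tailed.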

Mus musculus [8] = assay: Evaluated for hypothermic activity in mice at a dose of 0 mg/Kg.; summary of the method: as §1
Mus musculus [9] = assay: Evaluated for hypothermic activity in mice at a dose of 100 mg/Kg administered intraventricularly
Summary of the method: (§5)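 Intraventricular injection in mice, 5 μL volume, in ethanol/emulphor/saline (1:1:18) vehicle. Change in body temperature (°C) recorded by previously reported methods, with vehicle and Δ9-THC controls. Mean ± SEM; ANOVA with Dunnett's t test versus control, p < 0.05 two-tailed.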

Mus musculus [10] = assay: Evaluated for reduction in spontaneous locomotor activity in mice at a dose of 100 mg/Kg administered intraventricularly
Summary of the method: (§6)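 Mice given intraventricular injection of 5 μL in ethanol/emulphor/saline (1:1:18). Spontaneous locomotor activity recorded as counts/10 min by previously reported methods, alongside vehicle and Δ9-THC controls. Mean ± SEM; ANOVA with Dunnett's t test, p < 0.05 two-tailed.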

Mus musculus [11] = assay: Evaluated for hypothermic activity in mice at a dose of 0 mg/Kg administered intraventricularly; summary of the method: as §5
Mus musculus [12] = assay: Evaluated for reduction in spontaneous locomotor activity in mice, at a dose of 0 mg/Kg administered intraventricularly; summary of the method: as §6
Mus musculus [13] = assay: Tail-flick latency was determined at a concentration of 0 mg/Kg administered intraventricularly
Summary of the method: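 Tail-flick latency (s) in mice after intraventricular injection (5 μL) of ethanol/emulphor/saline (1:1:18) vehicle, measured by previously reported methods. Mean ± SEM; ANOVA with Dunnett's t test, p < 0.05 two-tailed.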

Mus musculus [14] = assay: Evaluated for hypothermic activity in mice at a dose of 150 mg/Kg administered intraventricularly; summary of the method: as §5
Mus musculus [15] = assay: Evaluated for reduction in spontaneous locomotor activity in mice at a dose of 150 mg/Kg administered intraventricularly; summary of the method: as §6
Mus musculus [16] = assay: Evaluated for reduction in spontaneous locomotor activity in mice at a dose of 5 mg/Kg; summary of the method: as §2
Mus musculus [17] = assay: Evaluated for reduction in spontaneous locomotor activity in mice at a dose of 6 mg/Kg; summary of the method: as §2
Mus musculus [18] = assay: Tail-flick latency was determined at a concentration of 6 mg/kg.; summary of the method: as §3
Mus musculus [19] = assay: Evaluated for catalepsy activity in mice and percentage immobility was determined at a concentration of 3 mg/Kg.; summary of the method: as §4
Mus musculus [20] = assay: Evaluated for hypothermic activity in mice at a dose of 6 mg/kg.; summary of the method: as §1
Mus musculus [21] = assay: Tail-flick latency was determined at a concentration of 3 mg/Kg.; summary of the method: as §3
Mus musculus [22] = assay: Evaluated for catalepsy activity in mice and percentage immobility was determined at a concentration of 5 mg/kg.; summary of the method: as §4
Mus musculus [23] = assay: Evaluated for hypothermic activity in mice at a dose of 5 mg/Kg.; summary of the method: as §1
Mus musculus [24] = assay: Tail-flick latency was determined at a concentration of 5 mg/Kg.; summary of the method: as §3
Mus musculus [25] = assay: Evaluated for catalepsy activity in mice and percentage immobility was determined at a concentration of 100 mg/Kg.; summary of the method: as §4
Mus musculus [26] = assay: Tail-flick latency was determined at a concentration of 100 mg/Kg.; summary of the method: as §3
Mus musculus [27] = assay: Evaluated for hypothermic activity in mice at a dose of 100 mg/Kg.; summary of the method: as §1
Mus musculus [28] = assay: Evaluated for reduction in spontaneous locomotor activity in mice at a dose of 100 mg/Kg; summary of the method: as §2

C=C(CNCC)[C@@H]1CCC(C)=CC1c1c(O)cc(CCCCC)cc1O (stereo partly drawn)
Temperature (Mus musculus [1]): <-2.1 °C | Spont activity (Mus musculus [2]): <27 Counts 10min-1 | Tail flick latency (Mus musculus [3]): 1 s | Immobility (Mus musculus [4]): 4% | Spont activity (Mus musculus [5]): 53 Counts 10min-1 | Immobility (Mus musculus [6]): 7% | Tail flick latency (Mus musculus [7]): 0.6 s | Temperature (Mus musculus [8]): -0.8 °C

C=C(CN(CCCl)CCCl)[C@@H]1CCC(C)=CC1c1c(O)cc(CCCCC)cc1O (stereo partly drawn)
Temperature (Mus musculus [9]): -1.8 °C | Spont activity (Mus musculus [10]): 81 Counts 10min-1 | Temperature (Mus musculus [11]): -1.1 °C | Spont activity (Mus musculus [12]): 90 Counts 10min-1 | Tail flick latency (Mus musculus [13]): -0.2 s | Temperature (Mus musculus [14]): <-3.8 °C | Spont activity (Mus musculus [15]): 75 Counts 10min-1

CCCCCc1cc(O)c2c(c1)OC(C)(CN)[C@@H]1CC=C(C)CC21 (stereo partly drawn)
Temperature (Mus musculus [1]): -1.1 °C | Spont activity (Mus musculus [16]): <42 Counts 10min-1 | Spont activity (Mus musculus [17]): <25 Counts 10min-1 | Tail flick latency (Mus musculus [18]): 1.1 s | Spont activity (Mus musculus [2]): <43 Counts 10min-1 | Immobility (Mus musculus [19]): 24% | Temperature (Mus musculus [20]): <-3 °C | Tail flick latency (Mus musculus [21]): 1.1 s | Immobility (Mus musculus [4]): 13% | Immobility (Mus musculus [22]): 15% | Temperature (Mus musculus [23]): -0.7 °C | Spont activity (Mus musculus [5]): 68 Counts 10min-1 | Tail flick latency (Mus musculus [7]): 0.6 s | Temperature (Mus musculus [8]): -0.8 °C | Tail flick latency (Mus musculus [24]): <1.9 s

C=C(C)[C@@H]1CCC(C)=CC1c1c(O)cc(O)cc1CCCCC (stereo partly drawn)
Immobility (Mus musculus [25]): <30% | Tail flick latency (Mus musculus [26]): 0.8 s | Immobility (Mus musculus [4]): 4% | Spont activity (Mus musculus [5]): 45 Counts 10min-1 | Temperature (Mus musculus [27]): -3.5 °C | Tail flick latency (Mus musculus [7]): 0.2 s | Spont activity (Mus musculus [28]): 57 Counts 10min-1 | Temperature (Mus musculus [8]): -1.4 °C
